Measurements from ChEMBL document CHEMBL1649383, “Mode of action of epoxyphomalins A and B and characterization of related metabolites from the marine-derived fungus Paraconiothyrium sp” (J Nat Prod, 2010).
In brackets after ≈: the same amount, converted by molar mass.

Experiments:
[1] = tested on: SF-268; assay: Cytotoxicity against human SF268 cells at 0.01 ug/ml relative to control; format: functional
[2] = tested on: SF-268; assay: Cytotoxicity against human SF268 cells; format: functional, cell-based
Summary of the method: (§1)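 Monolayer cell survival and proliferation assay run across a panel of 36 human tumor cell lines, with IC50 determined from the resulting growth data.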

[3] = Cytotoxicity against human LXFL 1121L cells; format: functional, cell-based
Summary of the method: (§2)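 Monolayer cell survival and proliferation assay run across a panel of 36 human tumour cell lines; IC50 values determined.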

[4] = Cytotoxicity against human LXFA 289L cells; format: functional, cell-based; summary of the method: as §2
[5] = Cytotoxicity against human MAXF 401NL cells; format: functional, cell-based; summary of the method: as §2
[6] = Cytotoxicity against human MEXF 520L cells; format: functional, cell-based; summary of the method: as §1
[7] = tested on: DU-145; assay: Cytotoxicity against human DU145 cells; format: functional, cell-based
Summary of the method: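 Monolayer cell survival and proliferation assay, run within a panel of 36 human tumor cell lines; IC50 determined per cell line.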

[8] = tested on: LNCaP; assay: Cytotoxicity against human LNCAP cells; format: functional, cell-based; summary of the method: as §2
[9] = Cytotoxicity against human RXF 1781L cells; format: functional, cell-based; summary of the method: as §1
[10] = Cytotoxicity against human RXF 486L cells; format: functional, cell-based; summary of the method: as §1
[11] = Cytotoxicity against human LXFL 1121L cells at 0.001 ug/ml relative to control; format: functional
[12] = Cytotoxicity against human LXFL 529L cells at 0.001 ug/ml relative to control; format: functional
[13] = Cytotoxicity against human LXFA 629L cells at 0.001 ug/ml relative to control; format: functional
[14] = Cytotoxicity against human MAXF 401NL cells at 0.001 ug/ml relative to control; format: functional
[15] = Cytotoxicity against human MEXF 462NL cells at 0.001 ug/ml relative to control; format: functional
[16] = tested on: OVCAR-3; assay: Cytotoxicity against human OVCAR3 cells at 0.001 ug/ml relative to control; format: functional
[17] = tested on: PANC-1; assay: Cytotoxicity against human PANC1 cells at 0.001 ug/ml relative to control; format: functional
[18] = tested on: CWR22R; assay: Cytotoxicity against human 22Rv1 cells at 0.001 ug/ml relative to control; format: functional
[19] = Cytotoxicity against human RXF 393NL cells at 0.001 ug/ml relative to control; format: functional
[20] = Cytotoxicity against human UXF 1138L cells at 0.001 ug/ml relative to control; format: functional
[21] = Cytotoxicity against human GXF251L cells at 0.01 ug/ml relative to control; format: functional
[22] = tested on: NCI-H460; assay: Cytotoxicity against human H460 cells at 0.01 ug/ml relative to control; format: functional
[23] = Cytotoxicity against human MAXF 401NL cells at 0.01 ug/ml relative to control; format: functional
[24] = Cytotoxicity against human MEXF 276L cells at 0.01 ug/ml relative to control; format: functional, MEXF276L
[25] = Cytotoxicity against human MEXF 520L cells at 0.01 ug/ml relative to control; format: functional
[26] = Cytotoxicity against human OVXF 899L cells at 0.01 ug/ml relative to control; format: functional
[27] = Cytotoxicity against human PC3M cells at 0.01 ug/ml relative to control; format: functional, PC-3M
[28] = Cytotoxicity against human RXF 486L cells at 0.01 ug/ml relative to control; format: functional
[29] = Cytotoxicity against human RXF 944L cells at 0.01 ug/ml relative to control; format: functional
[30] = Cytotoxicity against human BXF 1218L cells at 0.1 ug/ml relative to control; format: functional
[31] = Cytotoxicity against human LXFL 1121L cells at 0.1 ug/ml relative to control; format: functional
[32] = Cytotoxicity against human LXFA 526L cells at 0.1 ug/ml relative to control; format: functional
[33] = tested on: NCI-H460; assay: Cytotoxicity against human H460 cells at 0.1 ug/ml relative to control; format: functional
[34] = Cytotoxicity against human MEXF 520L cells at 0.1 ug/ml relative to control; format: functional
[35] = tested on: DU-145; assay: Cytotoxicity against human DU145 cells at 0.1 ug/ml relative to control; format: functional
[36] = tested on: T-24; assay: Cytotoxicity against human T24 cells at 1 ug/ml relative to control; format: functional
[37] = Cytotoxicity against human LXFL 1121L cells at 1 ug/ml relative to control; format: functional
[38] = tested on: MCF7; assay: Cytotoxicity against human MCF7 cells at 1 ug/ml relative to control; format: functional
[39] = Cytotoxicity against human MEXF 462NL cells at 1 ug/ml relative to control; format: functional
[40] = Cytotoxicity against human OVXF 899L cells at 1 ug/ml relative to control; format: functional
[41] = Cytotoxicity against human RXF 393NL cells at 1 ug/ml relative to control; format: functional
[42] = Cytotoxicity against human UXF 1138L cells at 1 ug/ml relative to control; format: functional
[43] = Cytotoxicity against human LXFA 629L cells at 10 ug/ml relative to control; format: functional
[44] = tested on: NCI-H460; assay: Cytotoxicity against human H460 cells at 10 ug/ml relative to control; format: functional
[45] = tested on: MCF7; assay: Cytotoxicity against human MCF7 cells at 10 ug/ml relative to control; format: functional
[46] = Cytotoxicity against human MEXF 520L cells at 10 ug/ml relative to control; format: functional
[47] = Cytotoxicity against human OVXF 899L cells at 10 ug/ml relative to control; format: functional
[48] = Cytotoxicity against human PXF 1752L cells at 10 ug/ml relative to control; format: functional
[49] = Cytotoxicity against human UXF 1138L cells at 10 ug/ml relative to control; format: functional

Work on `C=C1[C@@H](O)[C@H]2O[C@@]2(C[C@H]2C(C)=CC[C@H]3C(C)(C)CCC[C@]23C)[C@@H](O)[C@H]1O` [EPOXYPHOLAMIN D] yielded an Activity [1] of 97%, an IC50 [2] of 10.4 µM and an IC70 [2] of 5.62 µg/mL (≈ 15.5 µM). For the same molecule, the IC90 [2] was 8.36 µg/mL (≈ 23.1 µM), the IC50 [3] was 8.94 µM and the IC70 [3] was 5.35 µg/mL (≈ 14.8 µM). For the same molecule, the IC90 [3] was 8.82 µg/mL (≈ 24.3 µM), the IC50 [4] was 18.5 µM and the IC70 [4] was 13.9 µg/mL (≈ 38.3 µM). For the same molecule, the IC90 [4] was 28.9 µg/mL (≈ 79.6 µM), the IC50 [5] was 2.57 µM and the IC70 [5] was 3.16 µg/mL (≈ 8.72 µM). It also gave an IC90 [5] of 11.4 µg/mL (≈ 31.3 µM), an IC50 [6] of 7.67 µM and an IC70 [6] of 4.91 µg/mL (≈ 13.6 µM). It also gave an IC90 [6] of 8.68 µg/mL (≈ 23.9 µM), an IC50 [7] of 8.99 µM and an IC70 [7] of 5.88 µg/mL (≈ 16.2 µM). The IC90 [7] was 10.6 µg/mL (≈ 29.3 µM), the IC50 [8] was 17 µM and the IC70 [8] was 9.38 µg/mL (≈ 25.9 µM). For the same molecule, the IC90 [8] was 14.3 µg/mL (≈ 39.5 µM), the IC50 [9] was 11.8 µM and the IC70 [9] was 7.69 µg/mL (≈ 21.2 µM). The IC90 [9] was 13.8 µg/mL (≈ 38 µM), the IC50 [10] was 7.67 µM and the IC70 [10] was 5.27 µg/mL (≈ 14.5 µM). For the same molecule, the IC90 [10] was 10 µg/mL (≈ 27.6 µM), the Activity [11] was 116% and the Activity [12] was 99%. It also gave an Activity [13] of 96%, an Activity [14] of 106% and an Activity [15] of 133%. It also gave an Activity [16] of 100%, an Activity [17] of 90% and an Activity [18] of 92%. It also gave an Activity [19] of 98%, an Activity [20] of 96% and an Activity [21] of 100%. For the same molecule, the Activity [22] was 98%, the Activity [23] was 110% and the Activity [24] was 98%. For the same molecule, the Activity [25] was 96%, the Activity [26] was 104% and the Activity [27] was 101%. The Activity [28] was 99%, the Activity [29] was 138% and the Activity [30] was 104%. It also gave an Activity [31] of 146%, an Activity [32] of 115% and an Activity [33] of 91%. The Activity [34] was 92%, the Activity [35] was 88% and the Activity [36] was 126%. For the same molecule, the Activity [37] was 97%, the Activity [38] was 68% and the Activity [39] was 68%. The Activity [40] was 84%, the Activity [41] was 118% and the Activity [42] was 72%. It also gave an Activity [43] of 6%, an Activity [44] of 3% and an Activity [45] of 5%. For the same molecule, the Activity [46] was 5%, the Activity [47] was 12% and the Activity [48] was 13%. It also gave an Activity [49] of 9%.
